The record followed here is ChEMBL document CHEMBL1142598, “Phytochemistry and antifungal properties of the newly discovered tree Pleodendron costaricense” (2006).

Values after ≈ are worked out from the molar mass of the structure shown.

Assay [1] has as its system Exophiala dermatitidis. Kind of assay: Antifungal activity against yeast-like Wangiella dermatitidis after 48 hrs by NCCLS M27A method.
Assay [2] relates to Candida albicans. Kind of assay: Antifungal activity against azole-resistant Candida albicans CN1A after 48 hrs by NCCLS M27A method. The format is functional. An outline of the steps:
(§1)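 Yeast-like strain grown on SD agar at 30 °C. One colony cultured overnight in SD broth at 30 °C to OD600 0.6–0.9, then diluted 1:5000 in SD broth. Broth microdilution from 20 mg/mL stocks in 95% EtOH, with 4-fold serial dilution and a no-compound negative column. Incubated 30 °C, 48 h. MIC is the lowest concentration giving ≥80% growth reduction.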

Assay [3] deals with Alternaria alternata. Kind of assay: Antifungal activity against Alternaria alternata after 48 hrs by NCCLS M27A method. The format is functional. Summed up: (§2)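 Filamentous fungi grown on Sabouraud dextrose (SD) agar at 30 °C. Hyphae-containing agar block blended in SD broth, then diluted 1:5000 in SD broth. Broth microdilution in SD broth from 20 mg/mL stocks in 95% EtOH, with 4-fold serial dilution and a no-compound negative column. Incubated 30 °C, 48 h. MIC is the lowest concentration giving ≥80% growth reduction.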

For assay [4], the system named is Scedosporium boydii. Kind of assay: Antifungal activity against Pseudallescheria boydii after 48 hrs by NCCLS M27A method. The assay is classed as functional. Summed up: as §2
The subject of assay [5] is Cryptococcus neoformans. Kind of assay: Antifungal activity against Cryptococcus neoformans after 48 hrs by NCCLS M27A method. The format is functional. Summed up:
as §1

Assay [6] deals with Saccharomyces cerevisiae. Kind of assay: Antifungal activity against Saccharomyces cerevisiae after 48 hrs by NCCLS M27A method. The format is functional. Summed up:
as §1

In assay [7] the test system is Candida albicans. Kind of assay: Antifungal activity against wild type Candida albicans Al-1 in presence of dillapiol. The format is functional. An outline of the steps:
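Synergy run by a similar broth-microdilution MIC method in C. albicans Al-1. One-row 2-fold serial dilution starting at 1000 µg/mL, testing compound alone, dillapiol alone, and compound plus dillapiol (1:5). FIC is the MIC in combination divided by the MIC alone. FICI is the dillapiol FIC plus the compound FIC.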

Assay [8] concerns Candida albicans. Kind of assay: Antifungal activity against wild type Candida albicans Al-1 after 48 hrs by NCCLS M27A method. The format is functional. Summed up:
as §1

Assay [9] has as its system Candida albicans. Kind of assay: Antifungal activity against azole-resistant Candida albicans D10 after 48 hrs by NCCLS M27A method. The assay is classed as functional. Summed up: as §1
Assay [10] deals with Scheffersomyces shehatae. Kind of assay: Antifungal activity against Candida shehatae after 48 hrs by NCCLS M27A method. The assay is classed as functional. Summed up:
as §1

For assay [11], the system named is Candida albicans. Kind of assay: Potentiation of drimane-type sesquiterpene-induced antifungal activity against wild type Candida albicans Al-1 assessed as fractional inhibition concentration index. The assay is classed as functional. An outline of the steps: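 Broth microdilution in Sabouraud dextrose broth against C. albicans Al-1 (wild type), incubated at 30 °C for 48 h. Each sesquiterpene was tested alone, dillapiol alone, and the two combined at 1:5. A one-row 2-fold serial dilution started at 1000 µg/mL. MIC was the lowest concentration giving ≥80% growth reduction. FICI = FIC of dillapiol + FIC of compound, where FIC = MIC in combination / MIC alone.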

Consider `COc1ccc2cc3[n+](cc2c1OC)CCc1cc2c(cc1-3)OCO2.[Cl-]` [BERBERINE CHLORIDE], for which the MIC – broadly, the lowest concentration found to suppress growth – in assay [1] was 31.3 µg/mL; in assay [2] it was 15.6 µg/mL; in assay [3], 125 µg/mL; in assay [4], 62.5 µg/mL; in assay [5] it was 31.3 µg/mL; in assay [6] it was 78.1 µg/mL. For the same compound, the MIC in assay [7] was found to be 15.6 µg/mL; in assay [8], 31.3 µg/mL; in [9], 31.3 µg/mL; in assay [10], 7.8 µg/mL. For the same compound, the “fractional inhibitory concentration index (FICI)” value in assay [11] was determined as 0.5.
Take `CC(=O)O[C@@H]1C=C(C=O)[C@](O)(C=O)[C@@]2(C)CCCC(C)(C)[C@H]12` [CINNAMODIAL]: the MIC amounted to 15.6 µg/mL (≈ 50.6 µM) in [1]; 62.5 µg/mL (≈ 203 µM) in [2]; 3.9 µg/mL (≈ 12.6 µM) in [3]; 125 µg/mL (≈ 405 µM) in assay [4]; 31.3 µg/mL (≈ 102 µM) in assay [5]; 31.3 µg/mL (≈ 102 µM) in [6]. Also, the MIC in [7] was 15.6 µg/mL; in assay [8] it was 62.5 µg/mL (≈ 203 µM); in [9], 15.6 µg/mL (≈ 50.6 µM); in assay [10] it was 31.3 µg/mL (≈ 102 µM). Further, in [11], the “fractional inhibitory concentration index (FICI)” value came out at 0.3.
Take `CC(=O)O[C@@H]1C=C2C(=O)OC[C@]2(O)[C@@]2(C)CCCC(C)(C)[C@H]12` [CINNAMOSMOLIDE]: the minimum inhibitory concentration (MIC) in assay [1] worked out at 313 µg/mL (≈ 1020 µM); in assay [2], 23.4 µg/mL (≈ 75.9 µM); in [4], 78.1 µg/mL (≈ 253 µM); in [5] it was 625 µg/mL (≈ 2030 µM); in assay [6], 1250 µg/mL (≈ 4050 µM); in assay [8], 1250 µg/mL (≈ 4050 µM). For the same compound, the MIC in assay [9] was 156 µg/mL (≈ 506 µM); in assay [10], 625 µg/mL (≈ 2030 µM).
`C=CCc1cc2c(c(OC)c1OC)OCO2` [DILLAPIOLE]: the MIC in assay [8] is 500 µg/mL (≈ 2250 µM).
As for `CC(=O)N1CCN(c2ccc(OCC3COC(Cn4ccnc4)(c4ccc(Cl)cc4Cl)O3)cc2)CC1` (centres undefined) [KETOCONAZOLE], the MIC is 31.3 µg/mL (≈ 58.9 µM) in assay [1]; 93.8 µg/mL (≈ 177 µM) in [2]; 93.8 µg/mL (≈ 177 µM) in assay [4]; 0.04 µg/mL (≈ 0.0753 µM) in [5]; 1.2 µg/mL (≈ 2.26 µM) in [6]; 0.4 µg/mL (≈ 0.753 µM) in [8]. The MIC in assay [9] stood at 93.8 µg/mL (≈ 177 µM).
In the case of `CC1(C)CCC[C@@]2(C)[C@H]1[C@@H](O)C=C(C=O)[C@]2(O)C=O` [MUKAADIAL], the MIC was found to be 250 µg/mL in [7] and 1000 µg/mL (≈ 3750 µM) in [8]. Besides, in [11], the “fractional inhibitory concentration index (FICI)” value came to 0.8.
In the same order, the values of `CC(=O)O[C@H]1C=C(C=O)[C@](O)(C=O)[C@@]2(C)[C@H](OC(C)=O)CCC(C)(C)[C@H]12` [PARRITADIAL] are 250 µg/mL, 1000 µg/mL (≈ 2730 µM) and 1.5.
